This is a sample that favours compounds with a hit; in the whole collection about 4% have one here.
Arrestin-AP2 inh: human beta-arrestin and AP2 interaction inhibition; inhibition, % at 10 µM; hit rate 0.31% among 340,000; FITC-arrestin peptide / GST-AP2 beads, flow cytometry; AP2 beta2 appendage carries R879A mutation;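 active = inhibition above a set limit, near 3 SD of compounds lacking own fluorescence, cut at about 54% in these data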;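 also: plate controls were DMSO wells for no effect and 5 µM unlabelled arrestin peptide for full effect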
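System: GST-AP2 R879A glutathione beads; medium: PBS, Tween 20 0.05%, BSA 0.1%; reagent: fluorescein-tagged arrestin peptide at 50 nM final; schedule: pre-incubation 12 min, peptide binding 1 h, room temperature; detection: flow cytometry, FL1 (488/535 nm); read-out: inhibition as reduced fluorescein signal on beads, percent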
NR3A LBD binder: modulates the human NR3A ligand-binding domain. NR3A LBD differential scanning fluorimetry, Tm shift; 0% = protein alone, 100% = glycine-bound protein. Tm shift relative to glycine control, % at 25 µM. hit rate 2.5% among 340,000;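 active = melting temperature shift of at least 10% of the positive control shift, at one fixed dose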
H9c2 protect: myocardial damage modulation in H9c2 cells | H9c2 cardiomyocytes, H2O2 injury protection, ATPLite, 2 h | protection from H2O2 cell death, % at 20 µM | hit rate 0.63% among 360,000 | AID 588492;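 active = compounds giving at least 50% protection of heart cells from peroxide-induced death in the single-dose screen, raw or plate-pattern-corrected value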;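 also: 0% = DMSO wells with peroxide and 100% = DMSO wells without peroxide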
FAS TE block: inhibitors of human fatty acid synthase thioesterase domain | hit rate 0.67% among 360,000 | P49327 | recombinant FAS-TE, OMFH fluorogenic substrate, fluorescence endpoint | AID 602261 | inhibition, % at 15 µM;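 active = compounds whose normalised, plate-corrected inhibition of enzyme fluorescence in the single-dose primary screen is 50% or more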;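 also: 0% = DMSO with enzyme and 100% = substrate without enzyme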
SENP1 FRET inh: blocks the human SENP1 SUMO protease catalytic domain. Q9P0U3. recombinant SENP1 catalytic domain, CyPet-SUMO1-YPet FRET cleavage. inhibition, % at 10 µM. hit rate 0.21% among 360,000;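 active = inhibition at least 30% at 10 µM, raw YFP signal under a set limit, fluorescence ratio 0.5 to 1.5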;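 also: 0% = enzyme with DMSO and 100% = no enzyme wells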
Target sequence (Q9P0U3 419-644 limits assumed): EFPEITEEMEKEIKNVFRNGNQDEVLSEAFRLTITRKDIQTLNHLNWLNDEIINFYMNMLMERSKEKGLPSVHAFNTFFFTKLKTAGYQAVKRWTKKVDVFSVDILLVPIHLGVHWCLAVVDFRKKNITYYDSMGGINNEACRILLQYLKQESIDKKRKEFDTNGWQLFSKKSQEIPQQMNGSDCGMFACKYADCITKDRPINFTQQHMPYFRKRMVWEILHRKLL
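Compound: 10 µM single point, 0.5% DMSO; Test system: hSENP1 catalytic domain, recombinant; Timing: 50 min reaction at room temperature; Technique: FRET, CFP and YFP emission; Control set: no-enzyme wells low, DMSO-plus-enzyme wells high control.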
iPSC survival up: enhancers of human iPSC single-cell survival | hiPSC single-cell survival, ATPlite luminescence; 100% = ROCK inhibitor wells, 0% = DMSO | survival enhancement, % at 20 µM | hit rate 0.044% among 360,000; in the data active = survival enhancement above about 18%;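 also: cells exposed to compounds for 16 hours before the ATP read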
* = called active by the depositor; / = not tested or not shown.

SMILES | Arrestin-AP2 inh | NR3A LBD binder | H9c2 protect | FAS TE block | SENP1 FRET inh | iPSC survival up
CCCC(=Nc1ccc(N)cc1)C1=C(O)C(C(=O)OC)C(C)(C)CC1=O (configuration not stated) | 4 | 1 | -7 | -6 | 44* | -1
COc1ccc(-n2sc3ccc(F)cc3c2=O)cc1 | 30 | 28* | -31 | -5 | 0 | -4
CCC(CC)C(=O)N(C)c1c(C)nc2c(OCc3ccc(F)c(F)c3)cccn12 | / | / | -1 | 8 | 1 | -2
CCN(CC)C(=O)C1=C(C)N(CCCOC)C(=O)C(CC(=O)NCCc2ccccn2)C1 (configuration not stated) | / | / | 1 | -14 | -2 | -2
CC1(C(=O)Nc2cnc3ccccc3c2)CCN1Cc1ccc(-c2ccccc2)o1 (configuration not stated) | / | / | 10 | 9 | -8 | -2
COc1cc2c(cc1NC(=O)c1ccc(C)c([N+](=O)[O-])c1)oc1ccccc12 | 41 | 1 | -11 | -4 | 0 | -2
COCCNC(=S)N(CCc1c(C)[nH]c2ccc(Cl)cc12)Cc1cccnc1 | 17 | -5 | 4 | 2 | -8 | 0
COc1ccccc1NC(=O)C(CC(C)C)NC(=O)C1CCCCC1 (configuration not stated) | -5 | -1 | 0 | 0 | 2 | 2
Cc1c(CC(=O)NCC(=O)NCC(=O)N[C@@H](Cc2ccccc2)C(=O)O)c(=O)oc2c(C)c(O)ccc12 | / | / | 0 | 5 | -57 | -1
O=C(COC(=O)c1ccc2ncsc2c1)Nc1cccc(Cl)c1 | -7 | -2 | -8 | 4 | 1 | 0
O=c1cc(-c2ccccc2)oc2ccc3ccccc3c12 | / | / | -22 | 6 | 2 | -4
O=C(Nc1cccc([N+](=O)[O-])c1)Nc1cccc([N+](=O)[O-])c1 | 12 | 26* | -27 | 28 | 0 | 3
Cc1ccccc1NC(c1cccc(Cl)c1)c1nnnn1C1CCCCC1 (configuration not stated) | -2 | 13* | -4 | -4 | 0 | 0
Cc1ccc(S(=O)(=O)Nc2ccc(NC(=O)Nc3ccc(F)cc3F)cc2)cc1 | -23 | 29* | -5 | 13 | -1 | 1
CC(=O)N1CC[n+]2c(-c3ccc(Cl)cc3)csc21 | -7 | 20* | 6 | -140 | 1 | -1
O=C(CSc1ccsc1[N+](=O)[O-])Nc1cccc(F)c1 | 7 | 20* | -8 | 13 | 5 | -2
COc1ccc(-c2cc(=O)oc3cc(OC(=O)C4CCCCC4)ccc23)cc1 | 2 | -1 | 52* | 19 | -61 | -1
Oc1ccccc1/C=N/Nc1nc2ccccc2o1 | 0 | 3 | 8 | 10 | -14 | 0
Cc1ccc(N2CN=C(c3ccccc3)NC2=S)cc1 | -4 | 0 | -1 | -1 | 0 | 0
Cc1ccc2nc(NC(=O)CCNS(=O)(=O)c3cccs3)sc2c1 | 23 | -6 | -10 | 8 | 1 | 0
CCOc1cccc(-c2nn3c(-c4ccco4)nnc3s2)c1 | 3 | 1 | 64* | -2 | -2 | -2
C/C(=N\Nc1cc(C)nc(-c2ccccc2O)n1)c1ccccc1O | -15 | 26* | 17 | 28 | 0 | -1
O=C1NN(c2ccccc2)C(=O)/C1=C\c1ccc(-c2cc([N+](=O)[O-])ccc2O)o1 | 8 | 23* | -2 | 0 | 8 | 0
CC(=O)Nc1ccc(N2Cc3ccccc3C2)cc1 | 19 | 0 | 0 | -2 | 0 | 0
COc1ccc(N2CSC(=S)N(c3ccc(OC)cc3)C2)cc1 | / | / | -8 | 3 | 1 | 1
SMILES | Arrestin-AP2 inh | NR3A LBD binder | H9c2 protect | FAS TE block | SENP1 FRET inh | iPSC survival up
Cc1nc(-c2ccc(C(=O)Nc3cccc(Br)c3)cc2)cs1 | 0 | 32* | -26 | 18 | 2 | -5
CCOC(=O)c1sc(NC(=O)c2ccc(S(=O)(=O)N3CCCCCC3)cc2)nc1-c1ccccc1 | -4 | 8 | -9 | 46 | 0 | 1
CC(C)(C)NC(=O)c1cc(NC(=O)c2cccs2)cc(NC(=O)c2cccs2)c1 | 5 | -1 | 63* | -4 | -2 | 0
COc1ccccc1[C@@H]1C(c2cccc(C)c2)=NN(c2ccccc2)[C@H]1C(=O)N1CCOC1=O | 18 | -4 | 6 | 74* | -72 | -2
Oc1ccc(C=NNc2nc3ccccc3s2)c(O)c1 | 2 | 38* | 23 | 15 | -7 | -4
Cc1ccc2c(c1)C1(SC(C)C(=O)N1c1ccc(Cl)cc1)C(=O)N2 (configuration not stated) | / | / | -6 | -8 | 2 | -1
CCCC1NC(=O)c2cccnc2-n2c1nc1ccc(Br)cc1c2=O (configuration not stated) | / | / | -3 | -4 | -1 | 2
CC(=NO)C1CCC2C3CCC4=CC(=NO)CCC4(C)C3C(O)CC12C (configuration not stated) | 44 | 0 | 29 | -14 | 1 | -2
O=C(CSc1nc2ccccc2s1)NNC(=S)Nc1ccc(Cl)cc1 | -7 | 32* | -3 | 6 | -1 | -1
CCCOc1ccc(-c2cn3ccccc3n2)cc1 | 15 | -15 | -20 | -3 | -2 | -1
COc1ccc(/C=N/Nc2ccc([N+](=O)[O-])cc2)cc1O | 23 | 27* | -13 | -13 | -21 | -1
CCC(=O)NC(c1ccc(C)cc1)c1cc([N+](=O)[O-])c2cccnc2c1O (configuration not stated) | -5 | -5 | 49 | 9 | -2 | 3
CC1CCN(S(=O)(=O)c2ccc(NC(=O)C3CCCCC3C(=O)O)cc2)CC1 (configuration not stated) | -10 | 11* | 19 | 0 | -1 | -3
COc1ccc(CSC(=S)NNc2ccccc2)cc1 | / | / | -10 | 5 | 1 | -3
O=S(=O)(N/N=C/c1ccccc1OCc1ccc(Cl)cc1)c1ccccc1 | -3 | 13* | -11 | 37 | 2 | -1
Cc1c(Cl)cccc1NC(=O)CNC(=O)c1ccccc1F | -4 | 0 | 4 | -3 | 0 | -2
Cc1c(C(=S)Nc2ccccc2)cnn1-c1ccccc1 | 29 | 15* | -8 | 3 | 1 | 0

Compound activity: PubChem, several laboratories
